According to ChEMBL document CHEMBL5338759, “N-Phenyl-1-(phenylsulfonyl)-1H-1,2,4-triazol-3-amine as a New Class of HIV-1 Non-nucleoside Reverse Transcriptase Inhibitor” (J Med Chem, 2023):

Tests used:
[1] = Subacute toxicity in BALB/c mouse assessed as reduction in alkaline phosphatase level at 250 mg/kg, IG measured daily for 30 days; format: organism-based; conditions: in vivo, po, 720 h, time 30 day
How it was run: (§1)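 Dosing was daily intragastric 25 or 250 mg/kg in 1% starch gel (0.2 ml/20 g) for 30 days in male Balb/C mice, 17 per group, with starch gel controls. After the final dose, mice were fasted for 2 h with water available, then bled. Serum was clotted for 30 min at room temperature and centrifuged at 3500 rpm. Total protein, urea, creatinine, AST, ALT and alkaline phosphatase were assayed and compared by Mann-Whitney with Holm-Šídák, p < 0.05.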

[2] = Selectivity index, ratio of CC50 for cytotoxicity against human TZM-bl cells assessed as reduction in cell viability by MTS assay to EC50 for antiviral activity against wild type HIV1 IIIB infected in human TZM-bl cells; format: toxicity, cell-based; conditions: read-out: Ratio CC50/EC50
[3] = Subacute toxicity in BALB/c mouse assessed as effect on spleen weight at 25 to 250 mg/kg, IG measured daily for 30 days; format: organism-based; conditions: in vivo, po, 720 h, dose 25-250 mg/kg, time 30 day
[4] = test system: TZM; test: Cytotoxicity against human TZM-bl cells assessed as reduction in cell viability by MTS assay; format: functional
[5] = Metabolic stability in mouse liver microsome measured up to 60 mins presence of NADPH; format: ADME; conditions: microsomes, 1 h
[6] = Subacute toxicity in BALB/c mouse assessed as reduction in reticulocytes count at 25 to 250 mg/kg, IG measured daily for 30 days; format: organism-based; conditions: in vivo, po, 720 h, dose 25-250 mg/kg, time 30 day
[7] = Subacute toxicity in BALB/c mouse assessed as effect on thymus weight at 25 to 250 mg/kg, IG measured daily for 30 days; format: organism-based; conditions: in vivo, po, 720 h, dose 25-250 mg/kg, time 30 day
[8] = test system: Human immunodeficiency virus; test: Antiviral activity against wild type HIV IIIB infected in human TZM-bl cells; format: functional, organism-based; conditions: Human immunodeficiency virus 1, IIIB
How it was run: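 TZM-bl cells (2x10⁵/mL) infected with HIV-1 IIIB grown in H9 cells, with 15 µg/mL DEAE-dextran; serial dilutions from 10 mM DMSO stocks, DMSO held constant (0.005% or 0.05%); 37°C, 5% CO₂, 48 hr; cells lysed, luciferase RLU read.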

[9] = Neurotoxicity in mouse primary neurons assessed as loss of MAP-2 intensity at 0.0001 to 10 uM incubated for 48 hrs by semi-quantitative analysis; conditions: neuron
[10] = Subacute toxicity in BALB/c mouse assessed as reduction in hematocrit level at 25 to 250 mg/kg, IG measured daily for 30 days; format: organism-based; conditions: in vivo, po, 720 h, dose 25-250 mg/kg, time 30 day
[11] = Subacute toxicity in BALB/c mouse assessed as pathological change in intestine at 25 to 250 mg/kg, IG measured daily for 30 days by H and E staining based histological analysis; format: organism-based; conditions: in vivo, po, 720 h, dose 25-250 mg/kg, time 30 day
How it was run: (§2)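 Male Balb/C mice (17 per group) received 25 or 250 mg/kg intragastrically in 1% starch gel once daily for 30 days, against starch gel controls. Internal organs were examined macroscopically after the study. Sections were paraffin-embedded and stained with hematoxylin and eosin.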

[12] = Cmax in BALB/c mouse brain at 250 mg/kg, IG measured at 0.5 to 24 hrs by HPLC-MS analysis; format: ADME, organism-based; set-up: time 0.5-24 hrs, dose 250 mg/kg, route ig; conditions: po
How it was run: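 Mice averaging 20 g (24 animals) were fasted 1 h before and 1 h after dosing. They received 250 mg/kg as 0.5 ml suspension in 1% CMC, 0.05% Tween 80 by intragastric intubation. Blood and brain were taken after decapitation at 0.5, 1, 2, 3, 5, 8 and 24 h (3 per time point). Plasma was frozen at -20°C and brain at -120 °C. Quantification was by UPLC-HRMS (ESI+, EIC m/z 476.0691) against plasma-matrix standards. Parameters were derived by noncompartmental analysis; LLOQ 5 ng/ml, with values below it set to 2.5.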

[13] = Acute toxicity in BALB/c mouse assessed as body weight gain at 2000 mg/kg, IG measured for 14 days; format: organism-based; conditions: in vivo, po, 336 h, time 14 day
How it was run: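 Male Balb/C mice, 5–6 weeks old and 19–21 g, were deprived of food and water for 1.5–2 h. They were given a single intragastric 2000 mg/kg dose at 0.5 ml/20 g, prepared just before use. Controls received 0.5 ml of 1% starch gel intragastrically. There were 5 mice per group, observed for 14 days for condition and weight; weight was compared by Šídák's multiple comparisons test.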

[14] = Subacute toxicity in BALB/c mouse assessed as pathological change in spleen at 25 to 250 mg/kg, IG measured daily for 30 days by H and E staining based histological analysis; format: organism-based; conditions: in vivo, po, 720 h, dose 25-250 mg/kg, time 30 day; how it was run: as §2
[15] = Metabolic stability in human liver microsome measured up to 60 mins presence of NADPH; format: ADME; conditions: microsomes, 1 h
[16] = test system: Human immunodeficiency virus 1; test: Antiviral activity against HIV1 harboring K103N mutant infected in human TZM-bl cells; format: functional, organism-based; conditions: Human immunodeficiency virus 1, TZM-bl
How it was run: (§3)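 TZM-bl cells (2x10⁵/mL) were infected with mutant virus in the presence of 15 µg/mL DEAE-dextran. A17 (IIIB variant) was grown in H9 cells; the other mutants were NL4-3-based plasmids transfected into 293T cells, then expanded in H9 cells. Compounds were tested at 0.05–500 nM (DMSO constant within an assay) for 48 hr at 37°C. Read-out was luciferase RLU from lysed cells, with at least 6 replicates over multiple days.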

[17] = Selectivity ratio of IC50 for antiviral activity against wild type HIV1 IIIB infected in human TZM-bl cells to IC50 for antiviral activity against HIV1 harboring K103N mutant infected in human TZM-bl cells; format: toxicity, cell-based; conditions: human immunodeficiency virus 1
How it was run: (§4)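 TZM-bl cells (2x10⁵/mL) with 15 µg/mL DEAE-dextran were infected with HIV-1 IIIB, A17 (K103N/Y181C) IIIB variant, or NL4-3-based NNRTI-resistant mutants. Compound was present at 0.05–500 nM (DMSO held constant, 0.005% or 0.05%) for 48 hr at 37°C, 5% CO₂.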

[18] = target: Voltage-gated inwardly rectifying potassium channel KCNH2 (Homo sapiens, UniProt Q12809); test: Inhibition of hERG by fluorescence polarization assay; format: toxicity
[19] = Subacute toxicity in BALB/c mouse assessed as reduction in hemoglobin level at 25 to 250 mg/kg, IG measured daily for 30 days; format: organism-based; conditions: in vivo, po, 720 h, dose 25-250 mg/kg, time 30 day
[20] = Subacute toxicity in BALB/c mouse assessed as reduction in urea level at 25 to 250 mg/kg, IG measured daily for 30 days; format: organism-based; conditions: in vivo, po, 720 h, dose 25-250 mg/kg, time 30 day; how it was run: as §1
[21] = Subacute toxicity in BALB/c mouse assessed as effect on pancreas weight at 25 to 250 mg/kg, IG measured daily for 30 days; format: organism-based; conditions: in vivo, po, 720 h, dose 25-250 mg/kg, time 30 day
[22] = Subacute toxicity in BALB/c mouse assessed as effect on kidney weight at 25 to 250 mg/kg, IG measured daily for 30 days; format: organism-based; conditions: in vivo, po, 720 h, dose 25-250 mg/kg, time 30 day
[23] = test system: Human immunodeficiency virus 1; test: Antiviral activity against HIV1 harboring A17 mutant infected in human TZM-bl cells; format: functional, organism-based; conditions: Human immunodeficiency virus 1, TZM-bl; how it was run: as §3
[24] = Selectivity ratio of IC50 for antiviral activity against wild type HIV1 IIIB infected in human TZM-bl cells to IC50 for antiviral activity against HIV1 harboring L100I/K103N double mutant infected in human TZM-bl cells; format: toxicity, cell-based; conditions: human immunodeficiency virus 1; how it was run: as §4

Chain of Voltage-gated inwardly rectifying potassium channel KCNH2 (Q12809 whole entry): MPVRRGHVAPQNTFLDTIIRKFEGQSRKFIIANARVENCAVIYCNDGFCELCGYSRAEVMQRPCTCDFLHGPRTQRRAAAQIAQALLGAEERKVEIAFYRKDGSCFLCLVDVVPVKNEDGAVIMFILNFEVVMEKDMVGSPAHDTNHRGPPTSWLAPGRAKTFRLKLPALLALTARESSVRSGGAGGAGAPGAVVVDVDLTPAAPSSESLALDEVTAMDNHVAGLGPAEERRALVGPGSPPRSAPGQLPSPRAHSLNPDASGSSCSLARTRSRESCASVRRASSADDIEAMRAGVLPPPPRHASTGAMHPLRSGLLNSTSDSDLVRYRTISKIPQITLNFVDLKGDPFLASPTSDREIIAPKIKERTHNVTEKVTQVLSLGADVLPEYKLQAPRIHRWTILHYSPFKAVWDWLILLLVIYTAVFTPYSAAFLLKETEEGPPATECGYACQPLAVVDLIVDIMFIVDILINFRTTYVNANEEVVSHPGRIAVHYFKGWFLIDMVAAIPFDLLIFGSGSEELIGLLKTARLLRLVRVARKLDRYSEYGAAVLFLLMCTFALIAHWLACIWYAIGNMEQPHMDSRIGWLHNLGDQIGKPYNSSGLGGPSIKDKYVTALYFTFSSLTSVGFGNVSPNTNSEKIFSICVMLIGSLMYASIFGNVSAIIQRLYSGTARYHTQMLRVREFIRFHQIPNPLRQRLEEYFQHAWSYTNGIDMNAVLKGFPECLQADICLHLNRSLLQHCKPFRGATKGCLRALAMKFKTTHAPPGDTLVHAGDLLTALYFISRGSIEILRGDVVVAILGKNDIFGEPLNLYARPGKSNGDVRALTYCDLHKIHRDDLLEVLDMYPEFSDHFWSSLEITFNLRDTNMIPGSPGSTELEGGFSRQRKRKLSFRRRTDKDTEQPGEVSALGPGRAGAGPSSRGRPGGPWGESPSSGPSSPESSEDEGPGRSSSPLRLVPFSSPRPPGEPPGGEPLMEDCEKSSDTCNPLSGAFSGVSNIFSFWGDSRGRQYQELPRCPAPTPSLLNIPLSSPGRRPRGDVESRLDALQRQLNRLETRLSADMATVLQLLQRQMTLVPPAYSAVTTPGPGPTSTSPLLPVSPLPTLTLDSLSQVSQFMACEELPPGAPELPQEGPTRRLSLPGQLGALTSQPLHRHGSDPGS

## N#C/C=C/c1ccc2c(S(=O)(=O)n3nc(Nc4ccc(C#N)c(Cl)c4)nc3N)cccc2c1
[1]
  Activity: Non-Toxic
[2]
  selectivity ratio: 10000
[3]
  Activity: Non-Toxic
[4]
  CC50: 4800 nM
[5]
  Stability: Stable
[6]
  Activity: Non-Toxic
[7]
  Activity: Non-Toxic
[8]
  IC50: 0.31 nM
[9]
  Activity: Non-Toxic
[10]
  Activity: Non-Toxic
[11]
  Activity: Non-Toxic
[12]
  Cmax: 40.3 ng/100 mg
[13]
  Activity: Non-Toxic
[14]
  Activity: Non-Toxic
[15]
  Stability: Stable
[16]
  IC50: 5.9 nM
[17]
  Ratio IC50: 8.9
[18]
  IC50: 11500 nM
[19]
  Activity: Non-Toxic
[20]
  Activity: Non-Toxic
[21]
  Activity: Non-Toxic
[22]
  Activity: Non-Toxic
[23]
  EC50: 0.689 nM
  IC50: 1.3 nM
[24]
  Ratio IC50: 75
